Compound activity from PubChem BioAssay.
GPR7 antagonist: GPR7 receptor antagonists, primary screen, cell-based, fluorescence, single concentration | Neuropeptides B/W receptor type 1 (Homo sapiens), P48145 | GPR7-expressing cells, fluorescence antagonist assay | inhibition, % at 4.4 µM | 1.1% of 290,000 active | AID 1861, 2009; in the data active = inhibition above about 16%, passing the limit was not always enough;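 note: cells stimulated with the agonist NPW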
OX1R antag-1: OX1R (HCRTR1) antagonists, primary screen, fluorescence, CHO/OX1R cells, Fluo-8 calcium, orexin A; Orexin/Hypocretin receptor type 1 (Homo sapiens), O43613; Fluo-8 calcium fluorescence; inhibition, % at 5 µM; 0.43% of 330,000 active; AID 434989, 2010;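 active = inhibition above its plate's threshold, mean inhibition of all tested compounds on the plate plus 3 SD, cut at about 37% in these data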
OX1R antag-2: antagonists of human orexin 1 receptor (OX1R); 1.8% of 330,000 active; OX1R-expressing cells, FRET antagonist read-out; Orexin/Hypocretin receptor type 1 (Homo sapiens), O43613; AID 485270, 2010; inhibition, % at 6.6 µM; in the data active = inhibition mostly above about 38%, no sharp cut-off; inactive = mostly below about 40%
TAAR1 antag: human TAAR1 antagonists, primary screen, Fluo-8 calcium fluorescence, CHO RD-HGA16 cells; 1.5% of 360,000 active; antagonist; Trace amine-associated receptor 1 (Homo sapiens), Q96RJ0; inhibition, % at 3 µM;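 active = inhibition above a per-plate cutoff, the mean inhibition of test compounds on that plate plus 3 SD, cut at about 49% in these data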
Target sequence (Q96RJ0 whole entry, looked up): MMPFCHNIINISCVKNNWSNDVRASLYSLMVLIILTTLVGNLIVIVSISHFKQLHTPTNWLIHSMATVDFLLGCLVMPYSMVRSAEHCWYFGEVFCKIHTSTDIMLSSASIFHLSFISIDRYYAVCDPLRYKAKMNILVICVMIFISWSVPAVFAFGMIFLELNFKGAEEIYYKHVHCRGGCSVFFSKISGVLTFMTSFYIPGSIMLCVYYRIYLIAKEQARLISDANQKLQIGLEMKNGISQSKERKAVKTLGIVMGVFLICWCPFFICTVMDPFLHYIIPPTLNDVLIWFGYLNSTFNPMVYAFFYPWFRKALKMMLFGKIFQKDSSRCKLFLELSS
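System: RD-HGA16 CHO cells with stable hTAAR1 and Gα16 | Probe or stimulus: EC80 β-phenethylamine stimulus | Dosing: 3 µM, single point | Times: Dye loading 75 min at 37 °C, then 30 min room temperature | Measured by: Fluo-8 calcium-sensitive fluorescence | Read-out basis: % inhibition of agonist calcium response | Replicates: n of 1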
TAAR1 agonist: human TAAR1 agonists, primary screen, Fluo-8 calcium fluorescence, CHO RD-HGA16 cells; vehicle wells 0%, saturating PEA agonist 100%; AID 624467, 2012; activation, % at 3 µM; Trace amine-associated receptor 1 (Homo sapiens), Q96RJ0; 0.99% of 360,000 active;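 active = activation above the mean activation of all test compounds in the run plus 3 SD, cut at about 38% in these data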
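Signal – calcium-sensitive Fluo-8 signal, excitation 470-495, emission 515-575 nm · System – RD-HGA16 (CHO) cells co-expressing Gα16 and hTAAR1 · Incubation – 17-24 h seeding, 75 min 37 °C dye, 30 min RT · Compound dosing – 3 µM single concentration · Repeats – no replicates (n 1)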
CHO parental Ca: ATP-evoked calcium signal inhibitors, parental CHO, primary screen, counter-screen for OX1R antagonist project, cell-based, fluorescence, Fluo-8 calcium dye; parental CHO-K1, ATP-induced calcium, Fluo-8 fluorescence; inhibition, % at 5.6 µM; 0.63% of 330,000 active; AID 463079, 2010;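 active = inhibition above that plate's mean sample inhibition plus 3 SD, cut at about 26% in these data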
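Assay system – parental CHO cells · Reagent – ATP stimulus · Detection – intracellular calcium via Fluo-8 no-wash fluorescent dye · Evaluation – percent inhibition of ATP-evoked calcium rise, normalized to controls · Controls – ATP wells versus no-ATP DMSO wells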
Large screens that a line does not name were inactive. Shown are actives, neighbours in structure and some others; about 4.6% of the full set was active somewhere.

CSc1ccc(C2c3[nH]c4ccccc4c3CCN2C(=O)c2ccnn2C)cc1 (configuration not stated)	TAAR1 antag 49
O=S1(=O)CCC(NCC2CCCO2)C1 (configuration not stated)	none
Cc1nn(S(=O)(=O)c2cccs2)c(C)c1Sc1ccc([N+](=O)[O-])cc1	CHO parental Ca 41
CC1CCC(C(C)C)C(OC(=O)COC(=O)c2ccc(N)cc2)C1 (configuration not stated)	none
CNC(=O)NC(=O)COC(=O)c1ccccc1OCc1ccccc1	none
O=C1c2ccccc2C(=O)N1c1nccs1	none (no result: GPR7 antagonist, OX1R antag-1, OX1R antag-2, CHO parental Ca)
CCn1nc(C)cc1C(=O)N1CCc2c([nH]c3ccccc23)C1c1cc(F)ccc1F (configuration not stated)	GPR7 antagonist 19.3
CCOC(=O)N1CCN(C(=O)C2CCN(C(=O)c3ccc([N+](=O)[O-])cc3)CC2)CC1	OX1R antag-2 54.8
CCc1cccc(CC)c1NC(=O)COC(=O)c1ccc2c(c1)S(=O)(=O)c1ccccc1C2=O	none
O=C(Cc1ccccc1)N1CCN(c2ccccc2F)CC1	none
O=C(CSc1nc2ccccc2s1)N1c2ccccc2Sc2ccc(Cl)cc21	OX1R antag-2 45
CCc1noc(C)c1C(=O)N(CC)CC(=O)NCc1ccc(Cl)cc1	none (no result: GPR7 antagonist)
COc1cccc(CC(=O)Nc2nc(-c3ccc(F)c(F)c3)cs2)c1	TAAR1 antag 52.1
O=c1c2cc(F)ccc2sn1-c1ccccc1	TAAR1 antag 57, TAAR1 agonist 60, CHO parental Ca 72 (no result: GPR7 antagonist)
Cc1ccc(CNC(=O)CCS(=O)(=O)c2cc3c(cc2C)NC(=O)CO3)cc1	none
CCOC(=O)Cc1csc(NC(=O)Nc2ccc(OC(F)(F)F)cc2)n1	CHO parental Ca 28.8
Cc1c(C(c2ccc(N(C)C)cc2)c2c(C)n(C)n(-c3ccccc3)c2=O)c(=O)n(-c2ccccc2)n1C	OX1R antag-2 70.7
COc1ccccc1C(=O)Nc1cccc2c1CCCC2	OX1R antag-2 27
O=C(COC(=O)c1ccc[n+]([O-])c1)Nc1ccc([N+](=O)[O-])cc1C(F)(F)F	OX1R antag-2 33 (no result: GPR7 antagonist)
Oc1ccc(/C=N/Nc2ccnc3cc(Cl)ccc23)c(O)c1O	none
Cc1ccc2c(c1)c1c(n2CC(O)CNC(C)(C)C)CCCC1 (configuration not stated)	GPR7 antagonist 21.4 (no result: OX1R antag-1, OX1R antag-2, CHO parental Ca)
CCCn1c(=NC(=O)c2ccco2)c(C(=O)OCC)cc2c(=O)n3ccccc3nc21	OX1R antag-2 32
Cc1cc(S(=O)(=O)NC2CCCC2)ccc1F	none
CCCCCc1c(CC)ncn1CCc1ccccc1OC	TAAR1 antag 53, TAAR1 agonist 48 (no result: GPR7 antagonist, OX1R antag-1, OX1R antag-2, CHO parental Ca)
CC(=NNC(=O)c1ccncc1)c1ccc(Cl)cc1Cl	none (no result: GPR7 antagonist, OX1R antag-1, OX1R antag-2, CHO parental Ca)
O=C(c1ccc(NC(=S)NCc2ccc(Cl)cc2)cc1)N1CCCCC1	TAAR1 agonist 44
COC(=O)C(Cc1ccc(OC(=O)c2ccccc2Cl)cc1)N1Cc2ccccc2C1=O (configuration not stated)	TAAR1 antag 59.1
N=C1C(=O)OCC1c1cc(Cl)ccc1NC(=O)Nc1ccccc1 (configuration not stated)	none
NCCc1ccn[nH]1	TAAR1 agonist 39.8 (no result: GPR7 antagonist)
Cc1cc(NC(=O)CCC(=O)N(Cc2ccco2)C(C(=O)NC2CCCCC2)c2ccccc2)no1 (configuration not stated)	OX1R antag-2 52.7
O=C(COc1ccccc1[N+](=O)[O-])Nc1cccc(S(=O)(=O)NC2=NCCCCC2)c1	none (no result: GPR7 antagonist)
CN(C)CCCN1C(=O)c2cccc3c(Br)ccc(c23)C1=O	OX1R antag-2 64
O=C(Nc1ccccc1)c1ccc(-c2ccccc2)s1	TAAR1 agonist 38
CCOC(=O)C1CCN(S(=O)(=O)c2cc(Br)cc3c2N(C(=O)C2CC2)CC3)CC1	none
OCC[C@H]1C[C@H](O)[C@@H](O)[C@]2(CCc3ccccc3CO2)O1	none (no result: GPR7 antagonist)
CN1CCN(NC(=O)c2cc([N+](=O)[O-])cc([N+](=O)[O-])c2)CC1	OX1R antag-2 71
